Measured values as given in ChEMBL document CHEMBL1124532, “Angiotensin converting enzyme inhibitors: spirapril and related compounds” (J Med Chem, 1989).
Blank lines part the entries; values can stand above or below the compound they belong to.

Experiments:
[1] = biological target: T1, Angiotensin-converting enzyme (Homo sapiens, UniProt P12821); assay: (§1) Compound tested in vitro for inhibition of Angiotensin I converting enzyme
[2] = biological target: T2, Angiotensin-converting enzyme (Rattus norvegicus) (UniProt P47820); assay: Compound tested in vivo for inhibition of Angiotensin I converting enzyme in rat; format: organism-based
T2 sequence (whole entry): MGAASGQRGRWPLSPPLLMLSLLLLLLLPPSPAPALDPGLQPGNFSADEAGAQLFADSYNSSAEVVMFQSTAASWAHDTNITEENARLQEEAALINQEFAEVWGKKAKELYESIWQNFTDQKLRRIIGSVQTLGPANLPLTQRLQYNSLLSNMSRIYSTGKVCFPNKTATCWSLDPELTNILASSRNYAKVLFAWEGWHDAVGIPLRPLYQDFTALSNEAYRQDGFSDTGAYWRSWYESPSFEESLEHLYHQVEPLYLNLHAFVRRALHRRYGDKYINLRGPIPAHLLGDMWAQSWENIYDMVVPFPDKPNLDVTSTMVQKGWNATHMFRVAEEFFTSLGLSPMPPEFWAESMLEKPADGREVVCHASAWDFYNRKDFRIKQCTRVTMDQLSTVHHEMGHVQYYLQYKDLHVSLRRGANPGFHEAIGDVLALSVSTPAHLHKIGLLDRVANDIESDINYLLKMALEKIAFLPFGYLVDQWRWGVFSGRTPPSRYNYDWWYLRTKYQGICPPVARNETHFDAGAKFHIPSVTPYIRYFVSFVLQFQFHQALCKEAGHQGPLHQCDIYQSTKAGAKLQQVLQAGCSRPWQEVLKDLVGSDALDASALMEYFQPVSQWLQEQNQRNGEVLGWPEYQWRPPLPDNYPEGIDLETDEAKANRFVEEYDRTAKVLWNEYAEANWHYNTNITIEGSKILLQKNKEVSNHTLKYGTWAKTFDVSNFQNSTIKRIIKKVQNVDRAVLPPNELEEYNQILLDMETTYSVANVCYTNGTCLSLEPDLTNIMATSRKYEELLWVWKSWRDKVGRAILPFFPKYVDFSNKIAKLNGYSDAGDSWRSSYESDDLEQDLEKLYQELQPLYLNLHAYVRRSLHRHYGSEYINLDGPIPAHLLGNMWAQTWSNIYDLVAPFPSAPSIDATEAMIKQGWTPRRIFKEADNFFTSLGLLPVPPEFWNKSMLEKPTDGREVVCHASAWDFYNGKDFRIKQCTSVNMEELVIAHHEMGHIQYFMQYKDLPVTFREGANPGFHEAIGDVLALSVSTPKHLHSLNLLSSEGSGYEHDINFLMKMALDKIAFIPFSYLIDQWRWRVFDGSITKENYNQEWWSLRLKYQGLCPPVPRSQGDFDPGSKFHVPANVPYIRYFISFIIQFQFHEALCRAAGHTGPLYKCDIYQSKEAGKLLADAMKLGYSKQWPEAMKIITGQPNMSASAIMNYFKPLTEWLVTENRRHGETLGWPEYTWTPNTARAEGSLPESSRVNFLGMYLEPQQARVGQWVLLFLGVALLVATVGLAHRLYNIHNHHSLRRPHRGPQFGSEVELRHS
Summary of the method: (§2)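 Male Sprague-Dawley rats (280–365 g) anesthetized with inactin (100 mg/kg ip) or dial urethane, with carotid blood pressure recorded. AI 1 µg/kg iv was given before and 5 min after each cumulative iv drug dose (3, 10, 30 µg/kg; EtOH/saline, ≤12% EtOH). Percent of control pressor response was regressed on log dose to give ID50 per animal, then averaged.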

[3] = Compound tested in vitro for inhibition of Angiotensin I converting enzyme in rat
Summary of the method: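 Cushman–Cheung method using crude ACE enzyme preparations, with batches varying over the study period. IC50 was determined, and a reference ACE inhibitor was assayed concurrently in each run.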

[4] = biological target: T2, Angiotensin-converting enzyme (Rattus norvegicus); assay: Compound tested in vivo for inhibition of angiotensin converting enzyme in rat; format: organism-based; summary of the method: as §2
[5] = biological target: T3, Angiotensin-converting enzyme (Rattus norvegicus, UniProt P47820); assay: as §1
T3 sequence (P47820 whole entry): T2 sequence (whole entry)
Summary of the method: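 In vitro ACE inhibition by the Cushman–Cheung procedure using crude enzyme preparations whose batches varied over time. IC50 determined with a reference inhibitor run concurrently.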

Canis familiaris = organism: Canis familiaris; assay: Compound was tested for its efficacy in dog; format: functional, Canis lupus familiaris
[6] = biological target: T1, Angiotensin-converting enzyme; assay: Compound was tested for inhibitory activity against angiotensin converting enzyme when administered intravenously to anesthetized dogs; conditions: Canis lupus familiaris; target entry is the homologue from another species

T1 sequence (P12821 whole entry): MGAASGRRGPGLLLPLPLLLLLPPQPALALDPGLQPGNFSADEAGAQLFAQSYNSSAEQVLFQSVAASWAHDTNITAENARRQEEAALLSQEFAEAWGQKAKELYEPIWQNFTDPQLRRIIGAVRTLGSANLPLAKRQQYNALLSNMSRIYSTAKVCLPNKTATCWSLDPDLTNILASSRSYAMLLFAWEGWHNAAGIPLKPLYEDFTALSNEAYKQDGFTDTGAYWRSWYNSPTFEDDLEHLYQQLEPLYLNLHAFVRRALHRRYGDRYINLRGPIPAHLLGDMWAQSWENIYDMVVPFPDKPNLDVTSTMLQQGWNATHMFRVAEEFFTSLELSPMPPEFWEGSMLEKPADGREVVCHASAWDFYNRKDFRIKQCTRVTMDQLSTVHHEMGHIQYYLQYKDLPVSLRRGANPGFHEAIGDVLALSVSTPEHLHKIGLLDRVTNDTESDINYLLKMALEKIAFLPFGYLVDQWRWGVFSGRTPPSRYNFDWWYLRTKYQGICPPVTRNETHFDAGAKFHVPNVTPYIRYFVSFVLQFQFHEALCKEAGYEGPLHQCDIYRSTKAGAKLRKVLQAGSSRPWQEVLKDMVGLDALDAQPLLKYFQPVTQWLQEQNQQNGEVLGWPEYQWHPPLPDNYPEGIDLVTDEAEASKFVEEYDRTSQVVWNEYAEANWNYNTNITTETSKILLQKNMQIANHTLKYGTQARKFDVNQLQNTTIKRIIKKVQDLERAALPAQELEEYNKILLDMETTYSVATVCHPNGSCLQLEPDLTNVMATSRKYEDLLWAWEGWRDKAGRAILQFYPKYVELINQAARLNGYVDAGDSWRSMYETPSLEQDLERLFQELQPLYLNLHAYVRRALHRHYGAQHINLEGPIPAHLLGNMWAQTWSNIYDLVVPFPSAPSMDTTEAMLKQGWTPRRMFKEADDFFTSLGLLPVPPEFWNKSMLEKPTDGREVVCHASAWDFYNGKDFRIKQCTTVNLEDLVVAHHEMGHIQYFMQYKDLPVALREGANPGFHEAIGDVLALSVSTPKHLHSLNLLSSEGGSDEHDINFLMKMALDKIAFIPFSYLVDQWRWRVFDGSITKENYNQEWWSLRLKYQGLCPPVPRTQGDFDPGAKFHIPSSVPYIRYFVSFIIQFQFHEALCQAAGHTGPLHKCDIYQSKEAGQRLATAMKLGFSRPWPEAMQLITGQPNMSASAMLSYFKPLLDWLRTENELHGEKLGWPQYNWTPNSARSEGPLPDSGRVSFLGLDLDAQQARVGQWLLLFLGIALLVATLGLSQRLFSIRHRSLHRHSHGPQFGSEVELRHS

- ID50 [4]: 0.057 mg/kg
Compound: CCOC(=O)[C@H](CCc1ccccc1)N[C@@H](C)C(=O)N1CCC[C@H]1C(=O)O

- ID50 [2]: 0.221 mg/kg
Compound: CCOC(=O)[C@H](CCc1ccccc1)NCC(=O)N1CC2(C[C@H]1C(=O)O)SCCS2

- ID50 [4]: 0.016 mg/kg
- IC50 [5]: 67 nM
- ID50 [6]: 0.3 mg/kg
Compound: CCOC(=O)[C@H](CCc1ccccc1)N[C@@H](C)C(=O)N1CC2(C[C@H]1C(=O)O)SCCS2
- Efficacy (Canis familiaris): 0.3 mg/kg

The next lines start with the compound.

Compound: NCCCC[C@H](N[C@@H](CCc1ccccc1)C(=O)O)C(=O)N1CC2(C[C@H]1C(=O)O)SCCS2
- IC50 [1]: 0.5 nM
- ID50 [2]: 0.01 mg/kg

Compound: NCCCC[C@H](N[C@@H](CCc1ccccc1)C(=O)O)C(=O)N1CCC[C@H]1C(=O)O [LISINOPRIL ANHYDROUS]
- IC50 [3]: 1.2 nM

Compound: C[C@H](N[C@@H](CCc1ccccc1)C(=O)O)C(=O)N1CCC[C@H]1C(=O)O
- ID50 [2]: 0.015 mg/kg

Compound: CCOC(=O)[C@H](CCc1ccccc1)N[C@@H](CCCCN)C(=O)N1CC2(C[C@H]1C(=O)O)SCCS2
- IC50 [1]: 200 nM
- ID50 [2]: 0.01 mg/kg

Compound: CCOC(=O)C(CCc1ccccc1)N[C@@H](C)C(=O)N1CC2(C[C@H]1C(=O)O)SCCS2 (stereo partly drawn)
- IC50 [3]: 92 nM
